Data from ChEMBL document CHEMBL1125209, “Boc-CCK-4 derivatives containing side-chain ureas as potent and selective CCK-a receptor agonists” (J Med Chem, 1991).
*1 amine or outer side, *2 acyl side, *3 side chain or, on linkers, in order; H or OH if unused. Where a SMILES comes first, the peptide text is derived from it. Side-chain parts run from the residue outwards. The star is where a group is joined. NH(2-CF3-phenyl) = FC(F)(F)c1ccccc1N*; NH(1-naphthyl) = c1ccc2c(N*)cccc2c1; NH(2,6-Me2-phenyl) = Cc1cccc(C)c1N*; NHPh(4-CF3) = FC(F)(F)c1ccc(N*)cc1; NH(3-Cl-phenyl) = Clc1cccc(N*)c1; NH(4-Cl-phenyl) = Clc1ccc(N*)cc1; NH(4-Me-phenyl) = Cc1ccc(N*)cc1; NH(2-Me-phenyl) = Cc1ccccc1N*; NH(2-ClPh) = Clc1ccccc1N*; 2Abz = Nc1ccccc1C(=O)O; Boc = CC(C)(C)OC(=O)*; CO = O=C([*:1])[*:2]; NHBn = c1ccc(CN*)cc1

Experiments:
[1] = target: T1, Cholecystokinin receptor type A (Cavia porcellus, UniProt Q63931); experiment: Binding affinity towards cholecystokinin type A receptor in guinea pig pancreas by using [125I]BH-CCK-8 as radioligand; assay type: tissue-based
T1 sequence (Q63931 whole entry): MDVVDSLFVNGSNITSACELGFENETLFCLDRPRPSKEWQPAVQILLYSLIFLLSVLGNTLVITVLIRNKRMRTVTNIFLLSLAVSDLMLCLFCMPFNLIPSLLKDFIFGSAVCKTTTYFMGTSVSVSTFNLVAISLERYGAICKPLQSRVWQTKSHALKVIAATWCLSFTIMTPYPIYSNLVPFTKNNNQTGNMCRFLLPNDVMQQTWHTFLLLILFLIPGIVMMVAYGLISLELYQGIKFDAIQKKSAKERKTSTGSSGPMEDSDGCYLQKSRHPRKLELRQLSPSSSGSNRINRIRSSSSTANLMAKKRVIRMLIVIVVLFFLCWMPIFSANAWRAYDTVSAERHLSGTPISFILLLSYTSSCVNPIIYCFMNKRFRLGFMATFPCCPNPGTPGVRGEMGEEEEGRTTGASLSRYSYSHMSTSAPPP
How it was run: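 Radioligand displacement of [125I]Bolton-Hunter CCK-8, guinea pig pancreas (CCK-A) or cortex (CCK-B) membranes. […] Each determination was run in duplicate with <5% sample variability. Means ±SE are given where there were three or more determinations.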

[2] = target: T1, Cholecystokinin receptor type A; experiment: Binding affinity for Cholecystokinin type A receptor in guinea pig pancreas by using [125I]BH-CCK-8 as radioligand
[3] = Selectivity ratio of IC50 measured in guinea pig cortex to that of IC50 for guinea pig pancreas; conditions: Cavia porcellus
Cavia porcellus [4] = species: Cavia porcellus; experiment: The compound was tested for effective concentration for amylase release in guinea pig pancreatic Acini; assay type: functional
How it was run: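 Amylase release from guinea pig pancreatic acini. […] Each determination was run in duplicate with <5% sample variability. Means ±SE are given where there were three or more determinations.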

Cavia porcellus [5] = species: Cavia porcellus; experiment: Percentage response in phosphoinositide hydrolysis relative to maximal response elicited by CCK-8 in guinea pig pancreatic acini; assay type: functional
How it was run: (§1)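 Guinea pig pancreatic acini, phosphoinositide hydrolysis. […] Efficacy is expressed as % of the maximal response elicited by CCK-8. Each determination was run in duplicate with <5% sample variability. Means ±SE are given for three or more determinations.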

Cavia porcellus [6] = species: Cavia porcellus; experiment: Effective concentration for hydrolysis of phosphoinositide in guinea pig pancreatic Acini; assay type: functional; how it was run: as §1

Row | SMILES | IC50 [1] [nM] | IC50 [2] [nM] | Selectivity [3] | EC50 (Cavia porcellus [4]) [nM] | Max response (Cavia porcellus [5]) [%] | EC50 (Cavia porcellus [6]) [nM]
1 | Cc1ccccc1/N=C(/S)NCCCC[C@H](NC(=O)[C@H](Cc1c[nH]c2ccccc12)NC(=O)OC(C)(C)C)C(=O)N[C@@H](CC(=O)O)C(=O)N[C@@H](Cc1ccccc1)C(N)=O | 220 |  |  |  |  | 
2 | CC(C)(C)OC(=O)N[C@@H](Cc1c[nH]c2ccccc12)C(=O)N[C@@H](CCCC/N=C(\S)Nc1ccc(Cl)cc1)C(=O)N[C@@H](CC(=O)O)C(=O)N[C@@H](Cc1ccccc1)C(N)=O |  | 270 |  |  |  | 
3 | CC(C)(C)OC(=O)N[C@@H](Cc1c[nH]c2ccccc12)C(=O)N[C@@H](CCCC/N=C(\S)Nc1ccccc1Cl)C(=O)N[C@@H](CC(=O)O)C(=O)N[C@@H](Cc1ccccc1)C(N)=O |  | 100 | 29 | 20 | 83 | 
4 | COC(=O)c1ccccc1NC(=O)NCCCC[C@H](NC(=O)[C@H](Cc1c[nH]c2ccccc12)NC(=O)OC(C)(C)C)C(=O)N[C@@H](CC(=O)O)C(=O)N[C@@H](Cc1ccccc1)C(N)=O (Boc-WK([CO-2Abz-OMe])DF-NH2) |  | 34 | 91 |  |  | 
5 | CC(C)(C)OC(=O)N[C@@H](Cc1c[nH]c2ccccc12)C(=O)N[C@@H](CCCCNC(=O)Nc1cccc2ccccc12)C(=O)N[C@@H](CC(=O)O)C(=O)N[C@@H](Cc1ccccc1)C(N)=O (Boc-WK([CO-NH(1-naphthyl)])DF-NH2) |  | 16 | 690 | 1.6 | 103 | 14
6 | Cc1cccc(C)c1NC(=O)NCCCC[C@H](NC(=O)[C@H](Cc1c[nH]c2ccccc12)NC(=O)OC(C)(C)C)C(=O)N[C@@H](CC(=O)O)C(=O)N[C@@H](Cc1ccccc1)C(N)=O (Boc-WK([CO-NH(2,6-Me2-phenyl)])DF-NH2) |  | 800 |  |  | 40 | 910
7 | CC(C)(C)OC(=O)N[C@@H](Cc1c[nH]c2ccccc12)C(=O)N[C@@H](CCCCNC(=O)Nc1ccccc1C(F)(F)F)C(=O)N[C@@H](CC(=O)O)C(=O)N[C@@H](Cc1ccccc1)C(N)=O (Boc-WK([CO-NH(2-CF3-phenyl)])DF-NH2) |  | 8 |  | 0.77 | 100 | 6.2
8 | CC(C)(C)OC(=O)N[C@@H](Cc1c[nH]c2ccccc12)C(=O)N[C@@H](CCCCNC(=O)Nc1ccccc1Cl)C(=O)N[C@@H](CC(=O)O)C(=O)N[C@@H](Cc1ccccc1)C(N)=O (Boc-WK([CO-NH(2-ClPh)])DF-NH2) |  |  |  |  | 91 | 4.6
9 | Cc1ccccc1NC(=O)NCCCC[C@H](NC(=O)[C@H](Cc1c[nH]c2ccccc12)NC(=O)OC(C)(C)C)C(=O)N[C@@H](CC(=O)O)C(=O)N[C@@H](Cc1ccccc1)C(N)=O (Boc-WK([CO-NH(2-Me-phenyl)])DF-NH2) |  |  |  |  | 101 | 12
10 | CC(C)(C)OC(=O)N[C@@H](Cc1c[nH]c2ccccc12)C(=O)N[C@@H](CCCCNC(=O)Nc1cccc(Cl)c1)C(=O)N[C@@H](CC(=O)O)C(=O)N[C@@H](Cc1ccccc1)C(N)=O (Boc-WK([CO-NH(3-Cl-phenyl)])DF-NH2) |  | 51 |  | 4.4 | 93 | 
11 | CC(C)(C)OC(=O)N[C@@H](Cc1c[nH]c2ccccc12)C(=O)N[C@@H](CCCCNC(=O)Nc1ccc(Cl)cc1)C(=O)N[C@@H](CC(=O)O)C(=O)N[C@@H](Cc1ccccc1)C(N)=O (Boc-WK([CO-NH(4-Cl-phenyl)])DF-NH2) |  | 60 |  | 9.6 | 91 | 
12 | Cc1ccc(NC(=O)NCCCC[C@H](NC(=O)[C@H](Cc2c[nH]c3ccccc23)NC(=O)OC(C)(C)C)C(=O)N[C@@H](CC(=O)O)C(=O)N[C@@H](Cc2ccccc2)C(N)=O)cc1 (Boc-WK([CO-NH(4-Me-phenyl)])DF-NH2) |  |  |  |  | 91 | 140
13 | CC(C)(C)OC(=O)N[C@@H](Cc1c[nH]c2ccccc12)C(=O)N[C@@H](CCCCNC(=O)NCc1ccccc1)C(=O)N[C@@H](CC(=O)O)C(=O)N[C@@H](Cc1ccccc1)C(N)=O (Boc-WK([CO-NHBn])DF-NH2) |  | 230 |  |  |  | 
14 | CC(C)(C)OC(=O)N[C@@H](Cc1c[nH]c2ccccc12)C(=O)N[C@@H](CCCCNC(=O)Nc1ccc(C(F)(F)F)cc1)C(=O)N[C@@H](CC(=O)O)C(=O)N[C@@H](Cc1ccccc1)C(N)=O (Boc-WK([CO-NHPh(4-CF3)])DF-NH2) |  | 170 | 5 |  |  | 
